≈ marks a conversion by molar mass, not a printed value.
Assays:
[1] = tested on: Aspergillus niger; test: Antifungal activity against Aspergillus niger at 50 ug/ml incubated for 48 hrs by agar well diffusion method; format: functional; conditions: read-out: DIZ
Outline: (§1)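 Compounds dissolved in DMSO at 5 mg mL⁻¹ and 5–20 µL added to 6 mm wells, giving 25, 50, 75, 100 µg per well. Bavistin was the positive control and DMSO the negative control. Plates incubated at 28 °C for 48 h, then inhibition zone diameter (mm) measured. Values are means of three determinations.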

[2] = tested on: Escherichia coli; test: Antibacterial activity against Escherichia coli at 75 ug/ml incubated for 24 hrs by agar well diffusion method; format: functional; conditions: read-out: DIZ
Outline: as §1, with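 “Bacteria grown in nutrient broth at 37 °C for 24 h, then subcultured at room temperature. Compounds” for “Compounds”, “Gentamicin” for “Bavistin”, “held” for “incubated”, “37” for “28”, “24” for “48”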

[3] = tested on: Fusarium oxysporum; test: Antifungal activity against Fusarium oxysporum at 100 ug/ml incubated for 48 hrs by agar well diffusion method; format: functional; conditions: read-out: DIZ; outline: as §1
[4] = tested on: Escherichia coli; test: Antibacterial activity against Escherichia coli at 50 ug/ml incubated for 24 hrs by agar well diffusion method; format: functional; conditions: read-out: DIZ
Outline: as §1, with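 “Bacteria grown in nutrient broth at 37 °C for 24 h, then subcultured at room temperature. Compounds” for “Compounds”, “Gentamicin” for “Bavistin”, “held” for “incubated”, “37” for “28”, “24” for “48”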

[5] = tested on: Candida albicans; test: Antifungal activity against Candida albicans at 75 ug/ml incubated for 48 hrs by agar well diffusion method; format: functional; conditions: read-out: DIZ; outline: as §1
[6] = tested on: Fusarium oxysporum; test: Antifungal activity against Fusarium oxysporum at 25 ug/ml incubated for 48 hrs by agar well diffusion method; format: functional; conditions: read-out: DIZ; outline: as §1
[7] = tested on: Staphylococcus aureus; test: Antibacterial activity against Staphylococcus aureus at 50 ug/ml incubated for 24 hrs by agar well diffusion method; format: functional; conditions: read-out: DIZ
Outline: as §1, with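 “Bacteria grown in nutrient broth at 37 °C for 24 h, then subcultured at room temperature. Compounds” for “Compounds”, “Gentamicin” for “Bavistin”, “held” for “incubated”, “37” for “28”, “24” for “48”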

[8] = tested on: Bacillus subtilis; test: Antibacterial activity against Bacillus subtilis at 50 ug/ml incubated for 24 hrs by agar well diffusion method; format: functional; conditions: read-out: DIZ
Outline: as §1, with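 “Bacteria grown in nutrient broth at 37 °C for 24 h, then subcultured at room temperature. Compounds” for “Compounds”, “Gentamicin” for “Bavistin”, “held” for “incubated”, “37” for “28”, “24” for “48”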

[9] = tested on: Fusarium oxysporum; test: Antifungal activity against Fusarium oxysporum at 75 ug/ml incubated for 48 hrs by agar well diffusion method; format: functional; conditions: read-out: DIZ; outline: as §1
[10] = tested on: Aspergillus niger; test: Antifungal activity against Aspergillus niger at 75 ug/ml incubated for 48 hrs by agar well diffusion method; format: functional; conditions: read-out: DIZ; outline: as §1
[11] = tested on: Candida albicans; test: Antifungal activity against Candida albicans at 100 ug/ml incubated for 48 hrs by agar well diffusion method; format: functional; conditions: read-out: DIZ; outline: as §1
[12] = tested on: Escherichia coli; test: Antibacterial activity against Escherichia coli at 100 ug/ml incubated for 24 hrs by agar well diffusion method; format: functional; conditions: read-out: DIZ
Outline: as §1, with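 “Bacteria grown in nutrient broth at 37 °C for 24 h, then subcultured at room temperature. Compounds” for “Compounds”, “Gentamicin” for “Bavistin”, “held” for “incubated”, “37” for “28”, “24” for “48”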

[13] = tested on: Staphylococcus aureus; test: Antibacterial activity against Staphylococcus aureus at 75 ug/ml incubated for 24 hrs by agar well diffusion method; format: functional; conditions: read-out: DIZ
Outline: as §1, with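 “Bacteria grown in nutrient broth at 37 °C for 24 h, then subcultured at room temperature. Compounds” for “Compounds”, “Gentamicin” for “Bavistin”, “held” for “incubated”, “37” for “28”, “24” for “48”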

[14] = tested on: Aspergillus niger; test: Antifungal activity against Aspergillus niger at 25 ug/ml incubated for 48 hrs by agar well diffusion method; format: functional; conditions: read-out: DIZ; outline: as §1
[15] = tested on: Klebsiella pneumoniae; test: Antibacterial activity against Klebsiella pneumoniae at 75 ug/ml incubated for 24 hrs by agar well diffusion method; format: functional; conditions: read-out: DIZ
Outline: as §1, with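 “Bacteria grown in nutrient broth at 37 °C for 24 h, then subcultured at room temperature. Compounds” for “Compounds”, “Gentamicin” for “Bavistin”, “held” for “incubated”, “37” for “28”, “24” for “48”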

[16] = tested on: Candida albicans; test: Antifungal activity against Candida albicans at 25 ug/ml incubated for 48 hrs by agar well diffusion method; format: functional; conditions: read-out: DIZ; outline: as §1
[17] = tested on: Bacillus subtilis; test: Antibacterial activity against Bacillus subtilis at 25 ug/ml incubated for 24 hrs by agar well diffusion method; format: functional; conditions: read-out: DIZ
Outline: as §1, with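 “Bacteria grown in nutrient broth at 37 °C for 24 h, then subcultured at room temperature. Compounds” for “Compounds”, “Gentamicin” for “Bavistin”, “held” for “incubated”, “37” for “28”, “24” for “48”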

[18] = tested on: Klebsiella pneumoniae; test: Antibacterial activity against Klebsiella pneumoniae at 25 ug/ml incubated for 24 hrs by agar well diffusion method; format: functional; conditions: read-out: DIZ
Outline: as §1, with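 “Bacteria grown in nutrient broth at 37 °C for 24 h, then subcultured at room temperature. Compounds” for “Compounds”, “Gentamicin” for “Bavistin”, “held” for “incubated”, “37” for “28”, “24” for “48”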

[19] = tested on: Bacillus subtilis; test: Antibacterial activity against Bacillus subtilis at 100 ug/ml incubated for 24 hrs by agar well diffusion method; format: functional; conditions: read-out: DIZ
Outline: as §1, with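 “Bacteria grown in nutrient broth at 37 °C for 24 h, then subcultured at room temperature. Compounds” for “Compounds”, “Gentamicin” for “Bavistin”, “held” for “incubated”, “37” for “28”, “24” for “48”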

[20] = tested on: Klebsiella pneumoniae; test: Antibacterial activity against Klebsiella pneumoniae at 100 ug/ml incubated for 24 hrs by agar well diffusion method; format: functional; conditions: read-out: DIZ
Outline: as §1, with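 “Bacteria grown in nutrient broth at 37 °C for 24 h, then subcultured at room temperature. Compounds” for “Compounds”, “Gentamicin” for “Bavistin”, “held” for “incubated”, “37” for “28”, “24” for “48”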

[21] = tested on: Klebsiella pneumoniae; test: Antibacterial activity against Klebsiella pneumoniae at 50 ug/ml incubated for 24 hrs by agar well diffusion method; format: functional; conditions: read-out: DIZ
Outline: as §1, with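 “Bacteria grown in nutrient broth at 37 °C for 24 h, then subcultured at room temperature. Compounds” for “Compounds”, “Gentamicin” for “Bavistin”, “held” for “incubated”, “37” for “28”, “24” for “48”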

[22] = tested on: Staphylococcus aureus; test: Antibacterial activity against Staphylococcus aureus at 100 ug/ml incubated for 24 hrs by agar well diffusion method; format: functional; conditions: read-out: DIZ
Outline: as §1, with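 “Bacteria grown in nutrient broth at 37 °C for 24 h, then subcultured at room temperature. Compounds” for “Compounds”, “Gentamicin” for “Bavistin”, “held” for “incubated”, “37” for “28”, “24” for “48”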

[23] = tested on: Candida albicans; test: Antifungal activity against Candida albicans at 50 ug/ml incubated for 48 hrs by agar well diffusion method; format: functional; conditions: read-out: DIZ; outline: as §1
[24] = tested on: Erythrocyte; test: Anti-inflammatory activity in human RBC assessed as inhibition of hypotonic solution-induced hemolysis after 10 mins by spectrophotometric method; format: functional, cell-based
Outline: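 Human blood (heparinized) washed with 0.9% saline, packed cells made into a 40% v/v stock in isotonic phosphate buffer (154 mM NaCl, 10 mM sodium phosphate, pH 7.4). Stock RBC mixed with hypotonic buffer (50 mM NaCl, 10 mM phosphate, pH 7.4) plus sample at 20–100 µg mL⁻¹.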

[25] = tested on: Aspergillus niger; test: Antifungal activity against Aspergillus niger at 100 ug/ml incubated for 48 hrs by agar well diffusion method; format: functional; conditions: read-out: DIZ; outline: as §1
[26] = tested on: Fusarium oxysporum; test: Antifungal activity against Fusarium oxysporum at 50 ug/ml incubated for 48 hrs by agar well diffusion method; format: functional; conditions: read-out: DIZ; outline: as §1
[27] = tested on: Staphylococcus aureus; test: Antibacterial activity against Staphylococcus aureus at 25 ug/ml incubated for 24 hrs by agar well diffusion method; format: functional; conditions: read-out: DIZ
Outline: as §1, with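 “Bacteria grown in nutrient broth at 37 °C for 24 h, then subcultured at room temperature. Compounds” for “Compounds”, “Gentamicin” for “Bavistin”, “held” for “incubated”, “37” for “28”, “24” for “48”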

[28] = tested on: Bacillus subtilis; test: Antibacterial activity against Bacillus subtilis at 75 ug/ml incubated for 24 hrs by agar well diffusion method; format: functional; conditions: read-out: DIZ
Outline: as §1, with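 “Bacteria grown in nutrient broth at 37 °C for 24 h, then subcultured at room temperature. Compounds” for “Compounds”, “Gentamicin” for “Bavistin”, “held” for “incubated”, “37” for “28”, “24” for “48”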

[29] = tested on: Escherichia coli; test: Antibacterial activity against Escherichia coli at 25 ug/ml incubated for 24 hrs by agar well diffusion method; format: functional; conditions: read-out: DIZ
Outline: as §1, with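 “Bacteria grown in nutrient broth at 37 °C for 24 h, then subcultured at room temperature. Compounds” for “Compounds”, “Gentamicin” for “Bavistin”, “held” for “incubated”, “37” for “28”, “24” for “48”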

| SMILES | zone of inhibition at 50 µg/mL [1] [mm] | zone of inhibition at 75 µg/mL [2] [mm] | zone of inhibition at 100 µg/mL [3] [mm] | zone of inhibition at 50 µg/mL [4] [mm] | zone of inhibition at 75 µg/mL [5] [mm] | zone of inhibition at 25 µg/mL [6] [mm] | zone of inhibition at 50 µg/mL [7] [mm] | zone of inhibition at 50 µg/mL [8] [mm] | zone of inhibition at 75 µg/mL [9] [mm] | zone of inhibition at 75 µg/mL [10] [mm] | zone of inhibition at 100 µg/mL [11] [mm] | zone of inhibition at 100 µg/mL [12] [mm] | zone of inhibition at 75 µg/mL [13] [mm] | zone of inhibition at 25 µg/mL [14] [mm] | zone of inhibition at 75 µg/mL [15] [mm] | zone of inhibition at 25 µg/mL [16] [mm] | zone of inhibition at 25 µg/mL [17] [mm] | zone of inhibition at 25 µg/mL [18] [mm] | zone of inhibition at 100 µg/mL [19] [mm] | zone of inhibition at 100 µg/mL [20] [mm] | also measured |
| --- | --- | --- | --- | --- | --- | --- | --- | --- | --- | --- | --- | --- | --- | --- | --- | --- | --- | --- | --- | --- | --- |
| CC(C)(C)OC(=O)NCC(=O)Oc1ccc2c(=O)c3ccccc3oc2c1 | 9 | 16 | 15 | 3 | 14 | 4 | 12 | 12 | 13 | 12 | 16 | 21 | 16 | 5 | 17 | 7 | 6 | 16 | 20 | 23 | zone of inhibition at 50 µg/mL [21]: 12 mm; zone of inhibition at 100 µg/mL [22]: 22 mm; zone of inhibition at 50 µg/mL [23]: 10 mm; IC50 [24]: 66 µg/mL (≈ 179 µM); zone of inhibition at 100 µg/mL [25]: 15 mm; zone of inhibition at 50 µg/mL [26]: 9 mm; zone of inhibition at 25 µg/mL [27]: 7 mm; zone of inhibition at 75 µg/mL [28]: 16 mm; zone of inhibition at 25 µg/mL [29]: 7 mm |
| CC(C)C[C@H](N)C(=O)Oc1ccc2c(=O)c3ccccc3oc2c1.Cl | 14 | 20 | 19 | 14 | 19 | 9 | 12 | 19 | 17 | 19 | 21 | 24 | 15 | 10 | 22 | 10 | 13 | 10 | 29 | 26 | zone of inhibition at 50 µg/mL [21]: 16 mm; zone of inhibition at 100 µg/mL [22]: 21 mm; zone of inhibition at 50 µg/mL [23]: 15 mm; IC50 [24]: 70 µg/mL; zone of inhibition at 100 µg/mL [25]: 22 mm; zone of inhibition at 50 µg/mL [26]: 13 mm; zone of inhibition at 25 µg/mL [27]: 9 mm; zone of inhibition at 75 µg/mL [28]: 24 mm; zone of inhibition at 25 µg/mL [29]: 8 mm |
| CC[C@H](C)[C@H](N)C(=O)Oc1ccc2c(=O)c3ccccc3oc2c1.Cl | 15 | 18 | 21 | 13 | 16 | 11 | 12 | 17 | 19 | 18 | 20 | 22 | 19 | 10 | 18 | 10 | 11 | 8 | 24 | 24 | zone of inhibition at 50 µg/mL [21]: 13 mm; zone of inhibition at 100 µg/mL [22]: 23 mm; zone of inhibition at 50 µg/mL [23]: 14 mm; IC50 [24]: 68 µg/mL; zone of inhibition at 100 µg/mL [25]: 23 mm; zone of inhibition at 50 µg/mL [26]: 15 mm; zone of inhibition at 25 µg/mL [27]: 7 mm; zone of inhibition at 75 µg/mL [28]: 20 mm; zone of inhibition at 25 µg/mL [29]: 10 mm |
